In ChEMBL document CHEMBL3997808 (J Med Chem, 2017):

Legend:
[1] = tested on: Mus musculus; assay: Protection against TNF-induced lethal shock in mouse assessed as reduction in body temperature loss at 10 mg/kg, po pretreated for 15 mins followed by TNF-stimulation measured after 6 hrs relative to control; type: functional; parameters: scale not given: the % may be the effect or the level left
[2] = (§1) Displacement of (14-(2-{[3-({2-{[4-(cyanomethyl)phenyl]amino}-6-[(5-cyclopropyl-1H-pyrazol-3-yl)-amino]-4-pyrimidinyl}amino)propyl]amino}-2-oxoethyl)-16,16,18,18-tetramethyl-6,7,7a,8a,9,10,16,18-octahydrobenzo[2'',3'']indolizino-[8'',7'':5',6']pyrano[3',2':3,4]pyrido[1,2-a]indol-5-ium-2-sulfonate from rat RIP1 (1 to 377 residues) expressed in baculovirus infected insect cells measured for 50 mins by fluorescence polarization assay
Procedure, shortened: (§2)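 Competitive FP binding assay in which test compounds displace a fluorescently labeled ATP-competitive ligand from RIP1.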

[3] = biological target: T1, Receptor-interacting serine/threonine-protein kinase 1 (Homo sapiens) (UniProt Q13546)
T1 sequence (whole entry): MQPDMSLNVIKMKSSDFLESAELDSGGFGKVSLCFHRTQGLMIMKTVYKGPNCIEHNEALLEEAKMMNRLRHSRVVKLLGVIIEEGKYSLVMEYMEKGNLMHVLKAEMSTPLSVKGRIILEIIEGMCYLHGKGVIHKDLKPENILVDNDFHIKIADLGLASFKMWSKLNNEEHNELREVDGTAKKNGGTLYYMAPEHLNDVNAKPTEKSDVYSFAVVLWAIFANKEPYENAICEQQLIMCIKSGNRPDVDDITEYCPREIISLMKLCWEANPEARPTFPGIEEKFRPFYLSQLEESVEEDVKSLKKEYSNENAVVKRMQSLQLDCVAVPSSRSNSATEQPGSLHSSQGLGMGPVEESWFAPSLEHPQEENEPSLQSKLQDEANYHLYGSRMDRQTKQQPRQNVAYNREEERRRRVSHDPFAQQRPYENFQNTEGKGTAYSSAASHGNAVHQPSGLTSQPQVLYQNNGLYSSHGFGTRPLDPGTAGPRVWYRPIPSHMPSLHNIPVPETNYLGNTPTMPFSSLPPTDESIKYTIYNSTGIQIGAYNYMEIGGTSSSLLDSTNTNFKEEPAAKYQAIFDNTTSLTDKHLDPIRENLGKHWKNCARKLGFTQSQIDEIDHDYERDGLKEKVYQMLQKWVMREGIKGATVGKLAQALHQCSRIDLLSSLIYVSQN

[4] = tested on: Mus musculus; assay: In vivo inhibition of RIP1 in po dosed mouse model of TNF/zVAD-induced lethal shock assessed as plasma concentration required for reduction in body temperature loss pretreated for 15 mins followed by TNF-stimulation measured after 3 hrs; type: functional, organism-based
[5] = tested on: Mus musculus; assay: Protection against TNF/zVAD-induced lethal shock in mouse assessed as reduction in body temperature loss at 50 mg/kg, po pretreated for 15 mins followed by TNF/zVAD-stimulation measured after 3 hrs relative to control; type: functional; parameters: scale not given: the % may be the effect or the level left
[6] = as §1, with “rabbit” for “rat”, “371” for “377”; parameters: species or system Oryctolagus cuniculus; procedure, shortened: as §2
[7] = tested on: Mus musculus; assay: Protection against TNF-induced lethal shock in mouse assessed as reduction in body temperature loss at 50 mg/kg, po pretreated for 15 mins followed by TNF-stimulation measured after 6 hrs relative to control; type: functional; parameters: scale not given: the % may be the effect or the level left
[8] = as §1, with “mini pig” for “rat”, “375” for “377”; parameters: species or system Sus scrofa; procedure, shortened: as §2
[9] = tested on: Mus musculus; assay: Protection against TNF-induced lethal shock in mouse assessed as reduction in body temperature loss at 3 mg/kg, po pretreated for 15 mins followed by TNF-stimulation measured after 6 hrs relative to control; type: functional; parameters: scale not given: the % may be the effect or the level left
[10] = as §1, with “monkey” for “rat”, “379” for “377”; parameters: species or system Macaca mulatta; procedure, shortened: as §2
[11] = tested on: Mus musculus; assay: Protection against TNF/zVAD-induced lethal shock in mouse assessed as reduction in body temperature loss at 3 mg/kg, po pretreated for 15 mins followed by TNF/zVAD-stimulation measured after 3 hrs relative to control; type: functional; parameters: scale not given: the % may be the effect or the level left
[12] = tested on: Mus musculus; assay: In vivo inhibition of RIP1 in po dosed mouse model of TNF-induced lethal shock assessed as plasma concentration required for reduction in body temperature loss pretreated for 15 mins followed by TNF-stimulation measured after 6 hrs; type: functional, organism-based
[13] = Inhibition of RIP1 in cynomolgus monkey whole blood assessed as reduction in TNFalpha/[…]/zVAD FMK/SMAC mimetic RMT 5265-IL-1beta production after 6 hrs by sandwich ELISA; conditions: Macaca fascicularis
Procedure, shortened: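 Heparinized venous cynomolgus whole blood was stimulated with stocks of TNF (200 ng/mL), QVD-OPh or zVAD.fmk (400 μM) and RMT 5265 (20 μM), with stock values as printed. Compound was a 5-fold dilution series, top 5 μM, in RPMI/1% FBS/1% DMSO. Incubation was 6 h at 37 °C, 5% CO2, then PBS dilution and centrifugation. Supernatant IL-1β was read by sandwich ELISA.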

[14] = as §1, with “dog” for “rat”, “373” for “377”; parameters: species or system Canis lupus familiaris; procedure, shortened: as §2
[15] = tested on: Mus musculus; assay: Protection against TNF/zVAD-induced lethal shock in mouse assessed as reduction in body temperature loss at 10 mg/kg, po pretreated for 15 mins followed by TNF/zVAD-stimulation measured after 3 hrs relative to control; type: functional; parameters: scale not given: the % may be the effect or the level left

For `CN1C(=O)[C@@H](NC(=O)c2n[nH]c(Cc3ccccc3)n2)COc2ccccc21` [GSK2982772], the Activity [1] was 80%, the IC50 [2] was 2000 nM and the T1/2 [3] was 1.87 h. The IC50 [4] was 3200 nM, the Activity [5] was 93% and the IC50 [6] was 790 nM. For the same compound, the Activity [7] was 87%, the IC50 [8] was > 10000 nM and the Activity [9] was 68%. For the same compound, the IC50 [10] was 20 nM, the Activity [11] was 13% and the IC50 [12] was 1000 nM. For the same compound, the IC50 [13] was 4 nM, the IC50 [14] was 5000 nM and the Activity [15] was 63%.
